From ChEMBL document CHEMBL1147407, “The design and synthesis of novel inhibitors of NADH:ubiquinone oxidoreductase” (Bioorg Med Chem Lett, 2004)

What was measured:
[1] = Inhibition of NADH:ubiquinone oxidoreductase from house fly (Musca domestica) flight muscles; type: tissue-based, Muscle tissue
Summary of the method: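 House fly flight-muscle complex I. Activity was measured as NADH oxidation, followed photometrically at 340 nm, with n-decylubiquinone as the electron acceptor.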

[2] = test system: Tetranychus urticae; assay: Acaricidal activity of a compound (300 p.p.m.) was evaluated against Tetranychus urticae infected on bean plants; type: functional

| Structure (SMILES) | IC50 [1] [nM] | Activity [2] [%] |
| --- | --- | --- |
| Cc1c(SCc2ccc(C(C)(C)C)cc2)oc2ccccc2c1=O | 8 | 100 |
| Cc1c(NCCc2ccc(C(C)(C)C)cc2)oc2ccccc2c1=O | 200 | 0 |
| CC(C)(C)c1ccc(CSc2cc(=O)c3ccccc3o2)cc1 | 500 | 0 |
| CCc1c(SCc2ccc(C(C)(C)C)cc2)oc2ccccc2c1=O | > 200 | 0 |
| Cc1c(SCCc2ccc(C(C)(C)C)cc2)oc2ccccc2c1=O | 10 | 80 |
| Cc1c(S(=O)(=O)Cc2ccc(C(C)(C)C)cc2)oc2ccccc2c1=O | 160 | 0 |
| CC(C)(C)c1ccc(CSc2oc3ccccc3c(=O)c2Cl)cc1 | 6 | 50 |
| Cc1c(NCc2ccc(C(C)(C)C)cc2)oc2ccccc2c1=O | 20 | 0 |
